From PubChem BioAssay
Compounds with a hit are over-represented: about 1.3% of the library has one in this group of screens.
PfGluPho inh: PfG6PD (Plasmodium falciparum) enzyme inhibition; PfGluPho enzyme, NADPH resazurin-diaphorase fluorescence; inhibition, % at 20 µM; actives 0.78% (n = 350,000);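 active means inhibition reaching at least a set limit at 20 µM in the primary screen, cut at about 59% in these data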;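 further: 0% = DMSO wells with substrate and 100% = DMSO wells lacking glucose-6-phosphate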
G6PDH CS: counter-screen for G6PDH assay hits: L. mesenteroides G6PDH inhibition. Purified L. mesenteroides G6PDH, diaphorase/resazurin coupled fluorescence, 45 min. inhibition, % at 5 µM. actives 0.12% (n = 200,000); in the data active means inhibition above about 50%
HKDC1 inhibitor: inhibitors of human hexokinase HKDC1; Q2TB90; recombinant HKDC1, G6PDH/diaphorase resazurin coupled fluorescence; inhibition, % at 20 µM; actives 0.16% (n = 340,000); AID 493160;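 active means inhibition above about 35% when tested at 20 µM, limit read from the data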;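 further: plate controls were DMSO wells with enzyme for no effect and DMSO wells lacking enzyme for full effect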
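Assay system: recombinant HKDC1 hexokinase; detection: coupled resazurin fluorescence, excitation 525 nm, emission 613 nm; benchmarks: DMSO-plus-enzyme-mix negative control, buffer-substituted positive control; compound dosing: single 20 µM dose; schedule: 90 min at room temperature in dark; also added: glucose plus 1 mM ATP as hexokinase substrates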
Diaph inh CS: inhibits diaphorase or chemically oxidizes, flagging diaphorase assay artifacts. diaphorase resazurin-to-resorufin fluorescence, NADH, 16 min; bacterial (C. kluyveri) enzyme, not human. inhibition, % at 20 µM. actives 0.69% (n = 190,000). AID 1217;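 active means primary screen inhibition at 20 µM above a set limit, cut at about 50% in these data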;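 further: plate controls were DMSO with full reaction for no effect and wells lacking NADH for full effect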
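System: Diaphorase enzyme from Clostridium kluyveri | Amount: Enzyme working solution with 0.14 U/mL diaphorase | Benchmarks: No-NADH positive control and DMSO neutral control | Signal: Fluorescence of resorufin formed from resazurin, Ex 544/Em 590 nm | Schedule: 16-min room-temperature incubation before reading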
An asterisk follows results filed as active; / = no result shown.

SMILES	PfGluPho inh	G6PDH CS	HKDC1 inhibitor	Diaph inh CS
C#CCOCCOCCOCCNc1nc(N2CCN(C(=O)CCCCCCCCCCNC(=O)[C@H]([C@@H](C)CC)n3cc(CCCCN=C(N)N)nn3)CC2)nc(N2CCN(C(=O)CCCCCCCCCCNC(=O)[C@H](CCCCN)n3cc(C)nn3)CC2)n1	72*	/	10	/
CCCC[n+]1c(C)sc2ccc(C)cc21	26	13	0	66*
CNCc1ccccc1Sc1cccc(O)c1	9	-3	-1	8
CCOC(=O)c1c(NC(=O)CSc2nnc3c(Cl)cc(Cl)cn23)sc2c1CCC2	26	-20	26	69*
COc1cccc(N(C(=O)c2csnn2)C(C(=O)NC2CCCC2)c2ccccc2)c1 (configuration not stated)	13	/	-2	/
Cc1c(NC(=O)[C@@H](NC(=O)c2ccc(Cl)c([N+](=O)[O-])c2)C(C)C)c(=O)n(-c2ccccc2)n1C	15	/	-2	/
O=C(c1cc2c(=O)n3ccccc3nc2s1)N1CCc2ccccc2C1	/	7	/	57*
COc1ccc(NC(=O)COc2ccccc2Cc2ccccc2)cc1S(=O)(=O)N1CCOCC1	22	/	8	/
CCC(C)(C)n1nnnc1C(c1cc2ccc(OC)cc2[nH]c1=O)N1CCc2ccccc2C1 (configuration not stated)	7	4	11	47
CN(C)CC1CC/C(=C\c2ccc(O)cc2)C1=O (configuration not stated)	61*	/	7	/
CC(=O)COc1cc(C)cc2oc(=O)cc(-c3ccccc3)c12	-20	6	11	3
CCOC(=O)C1=C(O)/C(=C\c2ccc(CNS(=O)(=O)c3ccc(Br)cc3)o2)N=C1C	24	-4	-11	52*
Cc1cc(C)cc(C(=O)N2CC(=O)Nc3ccccc32)c1	11	1	5	-4
O=c1c2ccccc2oc2cc(C#Cc3ccccn3)ccc12	2	/	-3	/
Nc1[nH]n2c(=O)cc(-c3ccccc3)nc2c1N=Nc1ccc(S(N)(=O)=O)cc1	-16	12	8	90*
Cc1ccc(S(=O)(=O)/N=C2\C=C(Nc3ccc(O)cc3)C(=O)c3ccccc32)cc1	111*	/	34	/
CCCCNc1c(-c2cccc(-c3ccc(OC)cc3)c2)nc2ccc(C)cn12	54	/	1	/
COCCOC(=O)C1=C(C)NC2(O)c3ccccc3C(=O)C12O (configuration not stated)	11	6	-14	74*
O=C(O)c1ccc(Cl)c2c1C1C=CCC1C(c1ccccn1)N2 (configuration not stated)	/	13	/	56*
N#Cc1c(NC(=O)CSc2ncnc3sccc23)oc(-c2ccco2)c1-c1ccco1	4	19	13	60*
O=C(O)C(Cc1ccccc1)N1C(=O)CCC1=O (configuration not stated)	-17	8	3	3
Nc1[nH]n2c(=O)cc(-c3ccccc3)nc2c1N=Nc1ccccc1	-15	5	-15	67*
Cc1c(Cl)cccc1NS(=O)(=O)c1ccc2c(c1)C1C=CCC1C(c1ccc(C(=O)O)cc1)N2 (configuration not stated)	-34	19	10	59*
CC1CCN(CCCn2c(=S)[nH]c3c(sc4ccccc43)c2=O)CC1	25	-1	-6	58*
CCOc1ccc(-n2c(=S)sc3c(=O)[nH]c(SCC(=O)N4CCC(C)CC4)nc32)cc1	-29	0	7	62*
SMILES	PfGluPho inh	G6PDH CS	HKDC1 inhibitor	Diaph inh CS
COC(=O)[C@@H](Cc1ccccc1)NC(=O)Cn1cnc2c(SC)nc(N)nc21	10	/	-1	/
O=C1NN(c2ccccc2)C(=O)/C1=C/c1ccc(-c2ccc(Cl)c(C(=O)O)c2)o1	34	4	5	28
O=C(NCc1ccc(F)cc1)c1cc2c(cc1Cl)N1CCCCCC1=NS2(=O)=O	-6	/	-7	/
COc1ccc(C(=O)NC(=S)Nc2ccc(N3CCOCC3)cc2)cc1Cl	19	/	6	/
CCCn1ncc([C@@H]2C[C@H]3CN(Cc4cccc(Cl)c4)C(=O)[C@]34CCCN24)c1C	-5	3	8	60*
NNC(=O)CNc1ccccc1Cl	-9	3	-3	54*
Cc1ccc(S(=O)(=O)N(CC(=O)NC2CC2)c2ccc(C)c(Cl)c2)cc1	17	/	-2	/
COc1cc(OC)cc(C(=O)NCC2CCCN(C(=O)c3csc(C(C)C)n3)C2)c1 (configuration not stated)	8	/	6	/
Cc1ccc2c(c1)c(N=Nc1cccc(C(=O)O)c1)c(O)n2C	-5	7	0	59*
COc1cccc(-c2nc(SCC(=O)Nc3nc(-c4ccccc4)c(C)s3)[nH]c(=O)c2C#N)c1	-56	8	6	81*
CC1=C(C#N)C(=O)NC(=O)/C1=C\c1ccc(-c2cc(C)c(C)cc2[N+](=O)[O-])o1	30	28	23	61*
CCN(CC)c1ccc2c(C)c(Cl)c(=O)oc2c1	5	12	9	27
Cc1sc(NC(=S)Nc2ccc(F)cc2)c(C(N)=O)c1C	20	12	-6	58*
COc1cccc(-n2c(SCc3cc(=O)oc4cc(O)c(O)cc34)nc3ccccc3c2=O)c1	-34	-2	17	59*
Cc1noc(C)c1C(=O)OCC(=O)NC1CCCCC1C (configuration not stated)	-13	/	-7	/
Cc1sc2c(c1C)C(=O)NC(c1ccccc1F)N2 (configuration not stated)	75*	/	-10	/
CNc1cccccc1=S	65*	13	18	20
CC(=NNC(=S)N1CCCCC1)c1ccccn1	51	/	/	/
N#C/C(=C/c1ccc(-c2cc(C(=O)O)cc(C(=O)O)c2)o1)c1nc2ccccc2s1	/	8	/	61*
Cc1ccc(O)c(C=Nc2ccc3[nH]ncc3c2)c1	37	34	2	61*
O=C(NNC(=S)NC(=O)c1cccs1)c1cccnc1	-19	-2	-2	57*
O=C(CN(C(=O)c1csnn1)c1cccc(C(F)(F)F)c1)NCc1ccc(F)cc1	17	/	-4	/
COc1ccc(/C=N/n2c(-c3cccs3)n[nH]c2=S)cc1	12	0	4	64*
CCC(C(=O)Nc1sc(C(N)=O)c(C)c1C(=O)OC)c1ccccc1 (configuration not stated)	-4	8	3	23
O=C1c2ccc3c4c(ccc(c24)C(=O)N1c1ccc(O)cc1)C(=O)N(c1ccc(O)cc1)C3=O	29	10	56*	11
SMILES	PfGluPho inh	G6PDH CS	HKDC1 inhibitor	Diaph inh CS
Nc1ccn([C@@H]2O[C@H](CNCc3cnc(N4CCOCC4)nc3)[C@@H](O)[C@H]2O)c(=O)n1	3	/	/	/
NNC(=O)c1cc2ccccc2cc1O	7	-17	-9	9
COC(=O)c1cc(=O)nc2sc(-c3ccc(F)cc3)nn12	59*	4	-13	13
O=C(NCc1ccccc1)c1ccc2c(=O)[nH]c3c(C(=O)NCC4CCCO4)sc(=S)n3c2c1 (configuration not stated)	17	-2	35	70*
COc1ccccc1CNC(=O)c1cc(-c2ccccc2C)n(CC2CC(c3cccc([N+](=O)[O-])c3)=NO2)n1 (configuration not stated)	6	/	-3	/
O=C(NCc1ccc(F)cc1)c1ccc(CS(=O)Cc2ccccc2Cl)o1 (configuration not stated)	-10	/	-3	/
